The subject of data set [1] is Artemia salina. Put plainly: Cytotoxicity in brine shrimps larvae assessed as mortality after 24 hrs. Type of data set: functional. Conditions: read-out: ED50 (the source's name). Put shortly:
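Artemia salina nauplii hatched 38 h under constant aeration in sterile brine (sea salt 38 g/L, pH 8.5 with 1 N NaOH). Ten nauplii per vial were exposed to a range of compound concentrations at 37 °C for 24 h under incandescent light, alongside vehicle-treated controls. Survivors were counted, % lethality was taken from mean survivors versus control, and ED50 came from probit analysis.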

Data set [2] deals with Rattus norvegicus. Put plainly: Antihyperglycemic activity in streptozotocin-induced type 2 diabetic Wistar albino rat assessed as reduction in plasma glucose level at 30 mg/kg, po by glucometer. Type of data set: functional. Put shortly:
(§1)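 Wistar albino rats of either sex, 150–200 g, fasted 16 h. Diabetes induced by nicotinamide 150 mg/kg, then STZ 65 mg/kg in citrate buffer pH 4.5. Glucose confirmed after 48 h. Groups of six. Oral dosing as 0.25% sodium CMC suspension at 10, 30 or 50 mg/kg. Rosiglitazone was the reference. Retro-orbital plasma glucose measured by glucometer before dosing and at 1, 2, 4, 6, 8, 12 and 24 h. Results as mean ± SEM, compared by ANOVA, t-test and Dunnett's test.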

Data set [3] deals with Klebsiella pneumoniae. Put plainly: Antibacterial activity against Klebsiella pneumoniae NCIM 5082 after 24 hrs by NCCLS agar well diffusion method. Type of data set: functional. The settings on record: NCIM 5082, 24 h. Put shortly:
(§2)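 Nutrient agar seeded with 0.1 mL bacterial suspension (10⁵ CFU/mL in 0.85% saline). 6 mm wells filled with 0.1 mL compound. Plates in triplicate, 37 ± 0.5 °C for 24 h. MIC = lowest concentration giving complete growth inhibition.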
(In general: A growth-free zone around the sample is the usual read-out of agar diffusion tests.)

The test system of data set [4] is Pseudomonas aeruginosa. The experiment in a line: Antibacterial activity against Pseudomonas aeruginosa NCIM 2036 after 24 hrs by NCCLS agar well diffusion method. The class given is functional. Conditions: NCIM 2036, 24 h. The essentials:
as §2

The test system of data set [5] is Micrococcus luteus. The experiment in a line: Antibacterial activity against Micrococcus luteus NCIM 2155 after 24 hrs by NCCLS agar well diffusion method. The class given is functional. The settings on record: NCIM 2155, 24 h. Put shortly: as §2
Data set [6] is described as follows: Toxicity in mouse assessed as changes in vital functions. Type of data set: organism-based. The settings on record: in vivo.
Data set [7] concerns Escherichia coli. The experiment in a line: Antibacterial activity against Escherichia coli NCIM 2065 after 24 hrs by NCCLS agar well diffusion method. Type of data set: functional. Conditions: NCIM 2065, 24 h. The essentials:
as §2

Data set [8] deals with Proteus vulgaris. Put plainly: Antibacterial activity against Proteus vulgaris NCIM 2813 after 24 hrs by NCCLS agar well diffusion method. The class given is functional. The settings on record: NCIM 2813, 24 h. The essentials:
as §2

Data set [9] relates to Rattus norvegicus. Put plainly: Antihyperglycemic activity in streptozotocin-induced type 2 diabetic Wistar albino rat assessed as reduction in plasma glucose level at 50 mg/kg, po by glucometer. The class given is functional. Put shortly:
as §1

The test system of data set [10] is Candida albicans. The experiment in a line: Antifungal activity against Candida albicans NCIM 3102 after 48 hrs by NCCLS agar well diffusion method. Conditions: NCIM 3102, 48 h. Type of data set: functional. Put shortly:
(§3)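 Spore suspensions in sterile distilled water adjusted to 10⁶ CFU/mL, 0.1 mL spread on potato-dextrose agar. 6 mm wells received 0.1 mL compound in 1% DMSO (final 16–512 µg/mL). Controls: 1% DMSO and ketoconazole (16 µg/mL). Triplicate plates, 48 h at 28 ± 0.2 °C. MIC = lowest concentration completely inhibiting growth.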

For data set [11], the system named is Bacillus pumilus. Put plainly: Antibacterial activity against Bacillus pumilus NCIM 2327 after 24 hrs by NCCLS agar well diffusion method. The settings on record: NCIM 2327, 24 h. The class given is functional. The essentials:
as §2

Data set [12] relates to Aspergillus oryzae. The experiment in a line: Antifungal activity against Aspergillus oryzae NCIM 643 after 48 hrs by NCCLS agar well diffusion method. Type of data set: functional. The settings on record: NCIM 643, 48 h. Put shortly: as §3
The test system of data set [13] is Rattus norvegicus. Put plainly: Antihyperglycemic activity in streptozotocin-induced type 2 diabetic Wistar albino rat assessed as reduction in plasma glucose level at 10 mg/kg, po by glucometer. The class given is functional. The essentials:
as §1

The subject of data set [14] is Aspergillus niger. The experiment in a line: Antifungal activity against Aspergillus niger NCIM 548 after 48 hrs by NCCLS agar well diffusion method. The class given is functional. The settings on record: NCIM 548, 48 h. The essentials: as §3
For data set [15], the system named is Penicillium chrysogenum. Put plainly: Antifungal activity against Penicillium chrysogenum NCIM 738 after 48 hrs by NCCLS agar well diffusion method. The class given is functional. Conditions: NCIM 738, 48 h. Put shortly:
as §3

The test system of data set [16] is Bacillus subtilis. Put plainly: Antibacterial activity against Bacillus subtilis NCIM 2063 after 24 hrs by NCCLS agar well diffusion method. Type of data set: functional. The settings on record: NCIM 2063, 24 h. Put shortly: as §2
The test system of data set [17] is Staphylococcus aureus. The experiment in a line: Antibacterial activity against Staphylococcus aureus NCIM 2079 after 24 hrs by NCCLS agar well diffusion method. Type of data set: functional. Conditions: NCIM 2079, 24 h. Put shortly: as §2
For data set [18], the system named is Rattus norvegicus. Put plainly: Antihyperglycemic activity in po dosed streptozotocin-induced type 2 diabetic Wistar albino rat assessed as reduction in plasma glucose level by glucometer. Type of data set: functional, organism-based. Put shortly:
as §1

The structures appear in SMILES notation. Values after ≈ are worked out from the molar mass of the structure shown.

The term MIC denotes the smallest concentration in the dilution series that meets the test's criterion for growth inhibition. Higher therefore signals weaker potency.

Consider `O=C1NC(=O)/C(=C/c2ccc(/C=C/C(=O)c3cccc(Cl)c3)cc2)S1`, for which, in data set [1], the EC50 worked out at 24.8 µg/mL (≈ 67.1 µM). Also, the Activity in data set [2] is 15.42 mg/dL; in [9], 21.83 mg/dL; in data set [13], 11.71 mg/dL; in data set [18] it was “Dose-dependent effect”. In addition, the MIC amounted to 64 µg/mL (≈ 173 µM) in data set [3]; 32 µg/mL (≈ 86.5 µM) in data set [4]; 64 µg/mL (≈ 173 µM) in data set [5]; 64 µg/mL (≈ 173 µM) in data set [7]; 32 µg/mL (≈ 86.5 µM) in data set [8]; 128 µg/mL (≈ 346 µM) in [10]. Further, the MIC in [11], in [12], in [14], in data set [15], in data set [16] and in data set [17] was 64 µg/mL (≈ 173 µM) throughout. Further, the MTD in data set [6] worked out at 2000 mg/kg.

Regarding `O=C1NC(=O)/C(=C/c2ccc(/C=C/C(=O)c3cc(OCc4ccccc4)cc(OCc4ccccc4)c3)cc2)S1`, the EC50 in data set [1] is 26.8 µg/mL (≈ 49 µM). Besides, the Activity in [2] is 26.87 mg/dL; in data set [9], 30.12 mg/dL; in [13] it was 21.76 mg/dL; in [18] it was “Dose-dependent effect”. Further, the MIC in [3] was 16 µg/mL (≈ 29.2 µM); in data set [4], 16 µg/mL (≈ 29.2 µM); in data set [5], 16 µg/mL (≈ 29.2 µM); in data set [7], 32 µg/mL (≈ 58.4 µM); in data set [8] it was 32 µg/mL (≈ 58.4 µM); in [10], 16 µg/mL (≈ 29.2 µM). For the same compound, the MIC in data set [11], in data set [12], in data set [14], in data set [15], in data set [16] and in data set [17] was 16 µg/mL (≈ 29.2 µM) each time. Also, in data set [6], the MTD stood at 2000 mg/kg.

As for `Cc1ccc(C(=O)/C=C/c2ccc(/C=C3\SC(=O)NC3=O)cc2)cc1`, the EC50 in data set [1] worked out at 19.7 µg/mL (≈ 56.3 µM). In addition, the Activity in data set [2] is 21.81 mg/dL; in data set [9], 28.72 mg/dL; in data set [13], 17.66 mg/dL; in data set [18], “Dose-dependent effect”. Further, the MIC turned out to be 64 µg/mL (≈ 183 µM) in data set [3]; 32 µg/mL (≈ 91.6 µM) in data set [4]; 64 µg/mL (≈ 183 µM) in data set [5]; 32 µg/mL (≈ 91.6 µM) in data set [7]; 64 µg/mL (≈ 183 µM) in data set [8]; 256 µg/mL (≈ 733 µM) in [10]. The MIC in data set [11] is 32 µg/mL (≈ 91.6 µM); in data set [12], 64 µg/mL (≈ 183 µM); in data set [14], 256 µg/mL (≈ 733 µM); in data set [15] it was 64 µg/mL (≈ 183 µM); in data set [16] it was 32 µg/mL (≈ 91.6 µM); in data set [17], 32 µg/mL (≈ 91.6 µM). The MTD in [6] turned out to be 2000 mg/kg.

Regarding `O=C1NC(=O)/C(=C/c2ccc(/C=C/C(=O)c3ccc(Cl)cc3)cc2)S1`, in [1], the EC50 was found to be 12.1 µg/mL (≈ 32.6 µM). The Activity was 32.38 mg/dL in [2], 36.17 mg/dL in [9], 26.74 mg/dL in data set [13] and “Dose-dependent effect” in data set [18]. Also, the MIC amounted to 16 µg/mL (≈ 43.3 µM) in data set [3]; 32 µg/mL (≈ 86.5 µM) in [4]; 64 µg/mL (≈ 173 µM) in data set [5]; 32 µg/mL (≈ 86.5 µM) in [7]; 32 µg/mL (≈ 86.5 µM) in data set [8]; 64 µg/mL (≈ 173 µM) in data set [10]. For the same compound, the MIC in data set [11] was 16 µg/mL (≈ 43.3 µM); in [12], 64 µg/mL (≈ 173 µM); in data set [14], 64 µg/mL (≈ 173 µM); in data set [15] it was 64 µg/mL (≈ 173 µM); in data set [16] it was 32 µg/mL (≈ 86.5 µM); in [17], 32 µg/mL (≈ 86.5 µM). In data set [6], the MTD is 2000 mg/kg.

With `O=C1NC(=O)/C(=C/c2ccc(/C=C/C(=O)c3ccc(O)cc3O)cc2)S1`, in data set [1], the EC50 amounted to 49.2 µg/mL (≈ 134 µM). The Activity in [2] was 33.72 mg/dL; in data set [9], 41.67 mg/dL; in [13] it was 26.86 mg/dL; in [18] it was “Dose-dependent effect”. Also, the MIC worked out at 256 µg/mL (≈ 697 µM) in data set [3]; 256 µg/mL (≈ 697 µM) in data set [4]; 512 µg/mL (≈ 1390 µM) in [5]; 256 µg/mL (≈ 697 µM) in [7]; 256 µg/mL (≈ 697 µM) in data set [8]; 256 µg/mL (≈ 697 µM) in data set [10]. For the same compound, the MIC in data set [11], in [12], in data set [14], in data set [15], in data set [16] and in data set [17] was 256 µg/mL (≈ 697 µM) in each case. The MTD in data set [6] amounted to 2000 mg/kg.

As for `O=C1NC(=O)/C(=C/c2ccc(/C=C/C(=O)c3cc(O)ccc3O)cc2)S1`, the EC50 in [1] turned out to be 46.7 µg/mL (≈ 127 µM). For the same compound, the Activity in data set [2] was 38.86 mg/dL; in data set [9], 47.73 mg/dL; in data set [13], 30.74 mg/dL; in data set [18], “Dose-dependent effect”. Moreover, the MIC in data set [3] is 256 µg/mL (≈ 697 µM); in data set [4], 512 µg/mL (≈ 1390 µM); in [5], 512 µg/mL (≈ 1390 µM); in data set [7] it was 256 µg/mL (≈ 697 µM); in [8], 512 µg/mL (≈ 1390 µM); in data set [10], 128 µg/mL (≈ 348 µM). Moreover, the MIC is 256 µg/mL (≈ 697 µM) in data set [11]; 256 µg/mL (≈ 697 µM) in [12]; 256 µg/mL (≈ 697 µM) in data set [14]; 128 µg/mL (≈ 348 µM) in data set [15]; 512 µg/mL (≈ 1390 µM) in data set [16]; 256 µg/mL (≈ 697 µM) in data set [17]. Also, the MTD in [6] is 2000 mg/kg.

On to `O=C1NC(=O)/C(=C/c2ccc(/C=C/C(=O)c3ccc4ccccc4c3)cc2)S1`, for which, in [1], the EC50 came out at 48.1 µg/mL (≈ 125 µM). For the same compound, the Activity in [2] was 31.84 mg/dL; in [9], 36.93 mg/dL; in [13], 23.75 mg/dL; in data set [18], “Dose-dependent effect”. Also, the MIC in data set [3], in data set [4], in data set [5], in data set [7], in data set [8] and in data set [10] was 512 µg/mL (≈ 1330 µM) in each case. Further, the MIC in data set [11], in data set [12], in [14], in data set [15], in [16] and in data set [17] was 512 µg/mL (≈ 1330 µM) throughout. The MTD in data set [6] was 2000 mg/kg.

The values above are taken from ChEMBL document CHEMBL2151038, “Synthesis, characterization and biological evaluation of some novel 2,4-thiazolidinediones as potential cytotoxic, antimicrobial and antihyperglycemic agents” (Bioorg Med Chem Lett, 2012).
